According to ChEMBL document CHEMBL1158804, “Lupane triterpenoids from Maytenus species” (J Nat Prod, 2005):
In brackets after ≈: the same amount, converted by molar mass. Activity calls are given as the source filed them. The rule behind the calls is not given here.

Experiments:
[1] = system: Vero; assay: Cytotoxicity against african green monkey Vero cells after 48 hrs by MTT assay; type: cell-based; conditions: Chlorocebus sabaeus
How it was run: (§1)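 Monolayers are cultured in DMEM with 5% fetal calf serum and 1% penicillin-streptomycin at 37 °C, 5% CO2 and 90% humidity. Exponentially growing cells (2 × 10^4 cells/well) are exposed to a range of compound concentrations for 48 h at 37 °C. Viability is read by colorimetric MTT reduction.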

[2] = system: Bacillus pumilus; assay: Antibacterial activity against Bacillus pumilus CECT 29 by broth microdilution method; type: functional
How it was run: (§2)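 Compounds are dissolved in DMSO. The minimal inhibitory concentration is estimated by broth microdilution.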

[3] = system: Bacillus subtilis; assay: Antibacterial activity against Bacillus subtilis CECT 39 by broth microdilution method; type: functional; how it was run: as §2
[4] = system: HeLa; assay: Cytotoxicity against human HeLa cells after 48 hrs by MTT assay; type: functional, cell-based; how it was run: as §1
[5] = system: Bacillus cereus; assay: Antibacterial activity against Bacillus cereus CECT 496 by broth microdilution method; type: functional; how it was run: as §2
[6] = system: HEp-2; assay: Cytotoxicity against human Hep2 cells after 48 hrs by MTT assay; type: functional, cell-based; conditions: HEp-2, 48 h; how it was run: as §1
[7] = system: Mycolicibacterium smegmatis; assay: Antibacterial activity against Mycobacterium smegmatis CECT 3032 up to 40 ug/mL by broth microdilution method; type: functional, organism-based; how it was run: as §2
[8] = system: Staphylococcus aureus; assay: Antibacterial activity against Staphylococcus aureus ATCC 6538 up to 40 ug/mL by broth microdilution method; type: functional, organism-based; how it was run: as §2
[9] = system: Pseudomonas aeruginosa; assay: Antibacterial activity against Pseudomonas aeruginosa AK 958 up to 40 ug/mL by broth microdilution method; type: functional, organism-based; how it was run: as §2
[10] = system: Candida albicans; assay: Antifungal activity against Candida albicans UBC1 up to 40 ug/mL by broth microdilution method; type: functional, organism-based
How it was run: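 The yeast is grown on Sabouraud agar at 37 °C. Compounds are dissolved in DMSO, and the minimal inhibitory concentration is estimated by broth microdilution.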

[11] = system: Staphylococcus epidermidis; assay: Antibacterial activity against Staphylococcus epidermidis CECT 232 up to 40 ug/mL by broth microdilution method; type: functional, organism-based; how it was run: as §2
[12] = system: Proteus mirabilis; assay: Antibacterial activity against Proteus mirabilis CECT170 up to 40 ug/mL by broth microdilution method; type: functional, organism-based; how it was run: as §2
[13] = system: Salmonella; assay: Antibacterial activity against Salmonella sp. CECT 456 up to 40 ug/mL by broth microdilution method; type: functional, organism-based; how it was run: as §2
[14] = system: Bacillus subtilis; assay: Antibacterial activity against Bacillus subtilis CECT 39 up to 40 ug/mL by broth microdilution method; type: functional, organism-based; how it was run: as §2
[15] = system: Escherichia coli; assay: Antibacterial activity against Escherichia coli CECT 99 up to 40 ug/mL by broth microdilution method; type: functional, organism-based; how it was run: as §2
[16] = system: Bacillus pumilus; assay: Antibacterial activity against Bacillus pumilus CECT 29 up to 40 ug/mL by broth microdilution method; type: functional, organism-based; how it was run: as §2
[17] = system: Enterococcus faecalis; assay: Antibacterial activity against Enterococcus faecalis CECT 795 up to 40 ug/mL by broth microdilution method; type: functional, organism-based; how it was run: as §2
[18] = system: Priestia megaterium; assay: Antibacterial activity against Bacillus megaterium CECT 44 up to 40 ug/mL by broth microdilution method; type: functional, organism-based; how it was run: as §2
[19] = system: Bacillus cereus; assay: Antibacterial activity against Bacillus cereus CECT 496 up to 40 ug/mL by broth microdilution method; type: functional, organism-based; how it was run: as §2
[20] = system: Staphylococcus saprophyticus; assay: Antibacterial activity against Staphylococcus saprophyticus CECT 235 up to 40 ug/mL by broth microdilution method; type: functional, organism-based; how it was run: as §2

MIC [2]	MIC [3]	MIC [5]	SMILES	IC50 [1]	IC50 [4]	IC50 [6]	Activity [7]	Activity [8]	Activity [9]	Activity [10]	Activity [11]	Activity [12]	Activity [13]	Activity [14]	Activity [15]	Activity [16]	Activity [17]	Activity [18]	Activity [19]	Activity [20]
20 µg/mL (≈ 42.5 µM)	35 µg/mL (≈ 74.4 µM)	25 µg/mL (≈ 53.1 µM)	C=C(C)[C@@H]1CC[C@]2(C(=O)O)CC[C@]3(C)[C@@H](CC[C@@H]4[C@@]5(C)CCC(=O)C(C)(C)[C@@H]5[C@H](O)C[C@]43C)[C@@H]12	> 10 µg/mL	> 10 µg/mL	> 10 µg/mL														
			C=C(C)[C@@H]1CC[C@]2(CO)CC[C@]3(C)[C@H](CC[C@@H]4[C@@]5(C)CCC(=O)C(C)(C)[C@@H]5CC[C@]43C)[C@@H]12 [BETULONE]	> 10 µg/mL	> 10 µg/mL	> 10 µg/mL	inactive	inactive	inactive	inactive	inactive	inactive	inactive	inactive	inactive	inactive	inactive	inactive	inactive	inactive
			C=C(C)[C@@H]1CC[C@]2(C(=O)O)CC[C@]3(C)[C@H](CC[C@@H]4[C@@]5(C)CC[C@@H](O)C(C)(C)[C@@H]5CC[C@]43C)[C@@H]12 [EPIBETULINIC ACID]	> 10 µg/mL	2.1 µg/mL (≈ 4.6 µM)	3.1 µg/mL (≈ 6.79 µM)	inactive	inactive	inactive	inactive	inactive	inactive	inactive	inactive	inactive	inactive	inactive	inactive	inactive	inactive
			C=C(C)[C@@H]1CC[C@]2(C)CC[C@]3(C)[C@@H](CC[C@@H]4[C@@]5(C)[C@@H](O)C[C@H](O)C(C)(C)[C@@H]5CC[C@]43C)[C@@H]12 [GLOCHIDIOL]	> 10 µg/mL	> 10 µg/mL	> 10 µg/mL	inactive	inactive	inactive	inactive	inactive	inactive	inactive	inactive	inactive	inactive	inactive	inactive	inactive	inactive
			C=C(C)[C@@H]1CC[C@]2(C)CC[C@]3(C)[C@@H](CC[C@@H]4[C@@]5(C)C=CC(=O)C(C)(C)[C@@H]5CC[C@]43C)[C@@H]12 [GLOCHIDONE]	> 10 µg/mL	> 10 µg/mL	> 10 µg/mL	inactive	inactive	inactive	inactive	inactive	inactive	inactive	inactive	inactive	inactive	inactive	inactive	inactive	inactive
			C=C(C)[C@@H]1CC[C@]2(C)CC[C@]3(C)[C@@H](CC[C@@H]4[C@@]5(C)[C@H](O)CC(=O)C(C)(C)[C@@H]5CC[C@]43C)[C@@H]12 [GLOCHIDONOL]	< 10 µg/mL	< 10 µg/mL	< 10 µg/mL	inactive	inactive	inactive	inactive	inactive	inactive	inactive	inactive	inactive	inactive	inactive	inactive	inactive	inactive
			C=C(C)[C@@H]1CC[C@]2(C)CC[C@]3(C)[C@H](CC[C@@H]4[C@@]5(C)CCC(=O)C(C)(C)[C@@H]5CC[C@]43C)[C@@H]12 [LUPENONE]	> 10 µg/mL	> 10 µg/mL	> 10 µg/mL	inactive	inactive	inactive	inactive	inactive	inactive	inactive	inactive	inactive	inactive	inactive	inactive	inactive	inactive
			C=C(C)[C@@H]1CC[C@]2(C)CC[C@]3(C)[C@H](CC[C@@H]4[C@@]5(C)CC[C@H](O)C(C)(C)[C@@H]5CC[C@]43C)[C@@H]12 [LUPEOL]	> 10 µg/mL	> 10 µg/mL	> 10 µg/mL	inactive	inactive	inactive	inactive	inactive	inactive	inactive	inactive	inactive	inactive	inactive	inactive	inactive	inactive
			CC(=O)[C@@H]1CC[C@]2(CO)CC[C@]3(C)[C@@H](CC[C@@H]4[C@@]5(C)CC[C@H](O)C(C)(C)[C@@H]5CC[C@]43C)[C@@H]12 [MESSAGENIN]	> 10 µg/mL	> 10 µg/mL	> 10 µg/mL	inactive	inactive	inactive	inactive	inactive	inactive	inactive	inactive	inactive	inactive	inactive	inactive	inactive	inactive
			C=C(C)[C@@H]1CC[C@]2(C)CC[C@]3(C)[C@@H](C[C@@H](O)[C@@H]4[C@@]5(C)[C@H](O)C[C@H](O)C(C)(C)[C@@H]5CC[C@]43C)[C@@H]12 [NEPETICIN]	< 10 µg/mL	< 10 µg/mL	< 10 µg/mL	inactive	inactive	inactive	inactive	inactive	inactive	inactive	inactive	inactive	inactive	inactive	inactive	inactive	inactive
			C=C(C)[C@@H]1CC[C@@]2(C)[C@H]1[C@@H]1CC[C@@H]3[C@@]4(C)CCC(=O)C(C)(C)[C@@H]4[C@H](O)C[C@@]3(C)[C@]1(C)C[C@@H]2O [RESINONE]	> 10 µg/mL	> 10 µg/mL	> 10 µg/mL	inactive	inactive	inactive	inactive	inactive	inactive	inactive	inactive	inactive	inactive	inactive	inactive	inactive	inactive
			C=C(C)[C@@H]1CC[C@]2(C)CC[C@]3(C)[C@@H](C[C@@H](O)[C@@H]4[C@@]5(C)CCC(=O)C(C)(C)[C@@H]5CC[C@]43C)[C@@H]12 [RIGIDENOL]	> 10 µg/mL	> 10 µg/mL	> 10 µg/mL	inactive	inactive	inactive	inactive	inactive	inactive	inactive	inactive	inactive	inactive	inactive	inactive	inactive	inactive
